# Columns and labels:
# Assay type in all cases: functional
# [1] = system: Rattus norvegicus; test: Percent change in volume of foot edema of test compound to that of positive control was determined at a dose of 10 mg/kg in rat; […]
# [2] = system: Rattus norvegicus; test: Percent change in volume of foot edema of test compound to that of positive control was determined at a dose of 31.6 mg/kg in rat; […]/-69
# [3] = system: Rattus norvegicus; test: Oral Antiallergic activity in the passive foot anaphylaxis (PFA) assay of various amines at the dose of 3.16 mg/kg; -33/-84
# [4] = system: Rattus norvegicus; test: Percent change in volume of foot edema of test compound to that of positive control was determined at a dose of 10 mg/kg in rat; -2/-65
# [5] = system: Rattus norvegicus; test: Percent change in volume of foot edema of test compound to that of positive control was determined at a dose of 31.6 mg/kg in rat; -59/-83
# [6] = system: Rattus norvegicus; test: Percent change in volume of foot edema of test compound to that of positive control was determined at a dose of 10 mg/kg in rat; -9/-80
# [7] = system: Rattus norvegicus; test: Percent change in volume of foot edema of test compound to that of positive control was determined at a dose of 31.6 mg/kg in rat; -61/-63
# [8] = system: Rattus norvegicus; test: Percent change in volume of foot edema of test compound to that of positive control was determined at a dose of 10 mg/kg in rat; -61/-88
# [9] = system: Rattus norvegicus; test: Percent change in volume of foot edema of test compound to that of positive control was determined at a dose of 31.6 mg/kg in rat; -75/-83
# [10] = system: Rattus norvegicus; test: Oral Antiallergic activity in the passive foot anaphylaxis (PFA) assay of various amines at the dose of 3.16 mg/kg; -38/-78
# [11] = system: Rattus norvegicus; test: Percent change in volume of foot edema of test compound to that of positive control was determined at a dose of 10 mg/kg in rat; +22/-73
# [12] = system: Rattus norvegicus; test: Percent change in volume of foot edema of test compound to that of positive control was determined at a dose of 31.6 mg/kg in rat; -85/-78
# [13] = system: Rattus norvegicus; test: Percent change in volume of foot edema of test compound to that of positive control was determined at a dose of 10 mg/kg in rat; -11/-65
# [14] = system: Rattus norvegicus; test: Percent change in volume of foot edema of test compound to that of positive control was determined at a dose of 31.6 mg/kg in rat; -66/-66
# [15] = system: Rattus norvegicus; test: Percent change in volume of foot edema of test compound to that of positive control was determined at a dose of 31.6 mg/kg in rat; -17/-70
# [16] = system: Rattus norvegicus; test: Percent change in volume of foot edema of test compound to that of positive control was determined at a dose of 10 mg/kg in rat; +14/-44
# [17] = system: Rattus norvegicus; test: Percent change in volume of foot edema of test compound to that of positive control was determined at a dose of 31.6 mg/kg in rat; -48/-84
# [18] = species: Cavia porcellus; test: Dose that protects 50% of guinea pig from collapse was determined in guinea pig anaphylaxis assay; conditions: read-out: PD50
# Method in brief: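 Guinea pigs dosed by gavage (10 mL/kg) with compound in 0.5% Tween 80/water; reference theophylline 100 mg/kg po. At 1–24 h, exposed in chamber to aerosolized 1% (w/v) egg albumin at 10 L air/min for up to 5 min; protected if no collapse within 5 min. PD50 by Litchfield and Wilcoxon.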
# [19] = system: Rattus norvegicus; test: Percent change in volume of foot edema of test compound to that of positive control was determined at a dose of 10 mg/kg in rat; -34/-78
# [20] = system: Rattus norvegicus; test: Percent change in volume of foot edema of test compound to that of positive control was determined at a dose of 31.6 mg/kg in rat; -88/-75
# [21] = system: Rattus norvegicus; test: Percent change in volume of foot edema of test compound to that of positive control was determined at a dose of 10 mg/kg in rat; -10/-44
# [22] = system: Rattus norvegicus; test: Percent change in volume of foot edema of test compound to that of positive control was determined at a dose of 31.6 mg/kg in rat; -54/-44
# [23] = system: Rattus norvegicus; test: Percent change in volume of foot edema of test compound to that of positive control was determined at a dose of 31.6 mg/kg in rat; 39/-78
# [24] = system: Rattus norvegicus; test: Percent change in volume of foot edema of test compound to that of positive control was determined at a dose of 31.6 mg/kg in rat; -40/-81
# [25] = system: Rattus norvegicus; test: Percent change in volume of foot edema of test compound to that of positive control was determined at a dose of 10 mg/kg in rat; -53/-76
# [26] = system: Rattus norvegicus; test: Percent change in volume of foot edema of test compound to that of positive control was determined at a dose of 3.16 mg/kg in rat; -50/-84
# [27] = system: Rattus norvegicus; test: Percent change in volume of foot edema of test compound to that of positive control was determined at a dose of 31.6 mg/kg in rat; -83/-69
# [28] = system: Rattus norvegicus; test: Percent change in volume of foot edema of test compound to that of positive control was determined at a dose of 10 mg/kg in rat; -55/-63
# [29] = system: Rattus norvegicus; test: Percent change in volume of foot edema of test compound to that of positive control was determined at a dose of 3.16 mg/kg in rat; -36/-80
# [30] = system: Rattus norvegicus; test: Percent change in volume of foot edema of test compound to that of positive control was determined at a dose of 31.6 mg/kg in rat; -78/-69
smiles,measurement,setting,value
Cc1cc(OCC(O)CCN2CCN(c3ccccc3)CC2)ccc1Cl (stereo unspecified),PFA,[1],-45
same,PFA,[2],-71
same,PFA,[3],-33
OC(CCN1CCN(c2ccc(Br)cc2)CC1)COc1ccccc1 (stereo unspecified),PFA,[4],-2
same,PFA,[5],-59
OC(CCN1CCN(c2ccc(Cl)c(Cl)c2)CC1)COc1ccccc1 (stereo unspecified),PFA,[6],-9
same,PFA,[7],-61
CC(=O)c1ccc(N2CCN(CCC(O)COc3ccc(Cl)cc3)CC2)cc1 (stereo unspecified),PFA,[8],-61
same,PFA,[9],-75
same,PFA,[10],-38
OC(CCN1CCN(c2cccc(Cl)c2)CC1)COc1ccccc1 (stereo unspecified),PFA,[11],22
same,PFA,[12],-85
Cc1ccc(OCC(O)CCN2CCN(c3ccccc3)CC2)cc1 (stereo unspecified),PFA,[13],-11
same,PFA,[14],-66
OC(CCOc1ccccc1)CN1CCN(c2ccccc2)CC1 (stereo unspecified),PFA,[15],-17
Cc1cc(C)cc(OCC(O)CCN2CCN(c3ccccc3)CC2)c1 (stereo unspecified),PFA,[16],14
same,PFA,[17],-48
OC(CCN1CCN(c2ccccc2)CC1)COc1ccccc1 (stereo unspecified),ED50,[18],40 mg/kg
same,PFA,[19],-34
same,PFA,[20],-88
COc1ccc(OCC(O)CCN2CCN(c3ccccc3)CC2)cc1 (stereo unspecified),PFA,[21],-10
same,PFA,[22],-54
OC(CCN1CCN(c2cccc(C(F)(F)F)c2)CC1)COc1ccccc1 (stereo unspecified),PFA,[23],39
c1ccc(OCCN2CCN(c3ccccc3)CC2)cc1,PFA,[24],-40
OC(CCN1CCN(c2ccccc2)CC1)COc1ccc(Cl)cc1 (stereo unspecified),ED50,[18],6.69 mg/kg
same,PFA,[25],-53
same,PFA,[26],-50
same,PFA,[27],-83
OC(CCN1CCN(c2ccc(F)cc2)CC1)COc1ccc(Cl)cc1 (stereo unspecified),PFA,[28],-55
same,PFA,[29],-36
same,PFA,[30],-78

# Reference: ChEMBL document CHEMBL1124808, “The synthesis and antiallergy activity of 1-(aryloxy)-4-(4-arylpiperazinyl)-2-butanol derivatives” (1990)
